Reference: publication PMC7330163 (Pharmacology Research & Perspectives, 2020)
pEC50: −log10 of the molar value. Marks after values point to notes of the source that are not given here.

What was measured:
[1] = Single-dose oral pharmacokinetics in rat; assay type: in vivo; conditions: Sprague-Dawley, plasma
[2] = Single-dose oral pharmacokinetics in dog; assay type: in vivo; conditions: male, Beagle, plasma
[3] = Toxicokinetics of the 4-week toxicity study in rat; assay type: in vivo, Sprague-Dawley rat; conditions: for AUC0‐24 h (day 8/28): day 28
[4] = Toxicokinetics of the 4-week toxicity study in dog; assay type: in vivo, Beagle dog; conditions: for AUC0‐24 h (day 8/28): day 28
total P450 = assay: Total P450 concentration in liver microsomes of the 4-week rat toxicity study; assay type: in vivo, Sprague-Dawley rat; conditions: 4 weeks
In short: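 Microsomes were made from pooled liver (1.5–2 g per dose group) of 4-week toxicity studies, including vehicle controls. Tissue homogenised in ice-cold 50 mmol/L Tris-HCl pH 7.4 with 250 mmol/L sucrose, spun at 9000 g then 100 000 g (4°C), and the pellet washed in 100 mmol/L pyrophosphate pH 7.25 with 1 mmol/L EDTA. Total P450 by carbon monoxide spectrophotometric assay.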

Cyp2c6 = assay: Taqman mRNA upregulation in rat liver, 8-day mechanistic follow-up study; assay type: in vivo, Sprague-Dawley rat; conditions: male rats, 8-day follow-up study, relative to vehicle control
In short: (§1)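 Male Sprague-Dawley rats (n = 4) were given 0, 5, 15 or 50 mg/kg daily for 8 days as a suspension in modified gelatine. Liver transcripts were normalised to 18S and to vehicle-treated rats by the ΔΔCT method; fold = 2−ΔΔCT.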

Cyp2c11 = assay: as above; assay type: in vivo, Sprague-Dawley rat; conditions: male rats, 8-day follow-up study, relative to vehicle control
In short: as §1

Cyp2c13 = assay: Taqman mRNA upregulation in rat liver; assay type: in vivo, Sprague-Dawley rat; conditions: male-specific
Cyp3a12 = assay: Taqman mRNA upregulation in dog liver, 4-week toxicity study; assay type: in vivo, Beagle dog; conditions: 4 weeks; for increase in Cyp3a12 mRNA expression: 500 mg/kg
In short: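 Liver samples (n = 2–3) came from main-group Beagles of the 4-week study, dosed daily at 0, 5, 50 or 500 mg/kg in modified gelatine. Cyp3a12 transcript normalised to 18S and to vehicle-treated dogs (ΔΔCT); fold = 2−ΔΔCT.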

CYP3A4 [5] = assay: Induction of P450 mRNA in human hepatocytes; assay type: cell-based; conditions: 10 µmol/L
In short: (§2)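 Three human hepatocyte batches were cultured as monolayers and treated for 48–89 h with test compound, diluted 1000-fold from DMSO stock, or vehicle. Medium with fresh drug renewed every 24 h; rifampicin and omeprazole served as positive controls. CYP mRNA then measured.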

CYP1A2 = assay: Induction of P450 mRNA in human hepatocytes; assay type: cell-based; conditions: up to 10 µmol/L
In short: as §2

[6] = target: T1, human pregnane X receptor (Homo sapiens, UniProt O75469); assay: PXR reporter-gene assay in green monkey kidney CV-1 cells; assay type: cell-based
T1 sequence (O75469 1-434): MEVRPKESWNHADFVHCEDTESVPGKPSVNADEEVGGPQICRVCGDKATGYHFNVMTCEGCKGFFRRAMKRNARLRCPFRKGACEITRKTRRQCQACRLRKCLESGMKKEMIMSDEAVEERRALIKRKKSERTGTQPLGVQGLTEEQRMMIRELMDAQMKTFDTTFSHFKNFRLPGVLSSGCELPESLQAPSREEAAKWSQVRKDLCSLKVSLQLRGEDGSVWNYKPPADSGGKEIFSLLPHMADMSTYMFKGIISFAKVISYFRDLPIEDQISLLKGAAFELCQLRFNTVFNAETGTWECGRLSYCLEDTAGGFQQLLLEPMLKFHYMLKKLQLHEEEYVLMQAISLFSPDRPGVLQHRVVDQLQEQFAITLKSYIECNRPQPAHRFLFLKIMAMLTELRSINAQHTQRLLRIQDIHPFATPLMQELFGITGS
In short: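 CV-1 cells were grown 3 days in DMEM/F12 with charcoal-treated FBS, then seeded at 25 000/well and lipofected with hPXR expression vector (0.1 ng), CYP3A4-luciferase reporter (20 ng) and β-galactosidase vector (60 ng). After 24 h, cells were treated 24 h in triplicate with 0.03–30 µmol/L test compound or rifampicin in delipidated charcoal-treated FBS medium. Luciferase normalised to β-galactosidase, expressed as fold over DMSO.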

CYP3A4 [7] = conditions: clinical trials, man, 10 mg; cited from earlier work
[8] = test system: hepatic OATP transporters; conditions: partitions into liver by passive diffusion; cited from earlier work
[9] = cited from earlier work

- AUC ([1]; female, 3 mg/kg): 18.4 µg·h/mL
- Cmax ([1]; female, 3 mg/kg): 0.85 µg/mL
- Tmax ([1]; female, 3 mg/kg): 8 h
- bioavailability ([1]; female, 3 mg/kg): 62%
- AUC ([1]; male, 3 mg/kg): 3.24 µg·h/mL
- Cmax ([1]; male, 3 mg/kg): 0.38 µg/mL
- Tmax ([1]; male, 3 mg/kg): 6 h
- bioavailability ([1]; male, 3 mg/kg): 53%
- AUC ([1]; male, 30 mg/kg): 97.4 µg·h/mL
- Cmax ([1]; male, 30 mg/kg): 7.3 µg/mL
- Tmax ([1]; male, 30 mg/kg): 16 h
- AUC ([2]; 1 mg/kg): 2.37 µg·h/mL
- Cmax ([2]; 1 mg/kg): 0.41 µg/mL
- Tmax ([2]; 1 mg/kg): 2 h
- AUC ([2]; 10 mg/kg): 27.5 µg·h/mL
- bioavailability ([2]; 10 mg/kg): 86%
- Upregulation of Cyp2c6 mRNA (Cyp2c6; 5 mg/kg daily): 1.92 ± 0.45
- Upregulation of Cyp2c6 mRNA (Cyp2c6; 15 mg/kg daily): 1.55 ± 1.21
- Upregulation of Cyp2c6 mRNA (Cyp2c6; 50 mg/kg daily): 3.08 ± 2.45
- Upregulation of Cyp2c11 mRNA (Cyp2c11; 5 mg/kg daily): 1.55 ± 0.22
- Upregulation of Cyp2c11 mRNA (Cyp2c11; 15 mg/kg daily): 1.65 ± 1.35
- Upregulation of Cyp2c11 mRNA (Cyp2c11; 50 mg/kg daily): 2.50 ± 0.85
- Induction of Cyp2c13 mRNA (Cyp2c13): No induction
- increase in CYP3A4 mRNA vs DMSO control (CYP3A4 [5]): about 11 fold
- change in CYP1A2 mRNA expression (CYP1A2): No change
- pEC50 [6]: 5.92
Structure (SMILES): CCCNS(=O)(=O)Nc1ncnc(OCCOc2ncc(Br)cn2)c1-c1ccc(Br)cc1 [macitentan]
- AUC0‐24 h (day 1) ([3]; females, 50 mg/kg daily oral): 726 μg/mL"h
- AUC0‐24 h (day 8/28) ([3]; females, 50 mg/kg daily oral): 490 μg/mL"h
- AUC0‐24 h (day 1) ([3]; females, 150 mg/kg daily oral): 1160 μg/mL"h
- AUC0‐24 h (day 8/28) ([3]; females, 150 mg/kg daily oral): 776 μg/mL"h
- AUC0‐24 h (day 1) ([3]; females, 450 mg/kg daily oral): 1590 μg/mL"h
- AUC0‐24 h (day 8/28) ([3]; females, 450 mg/kg daily oral): 1280 μg/mL"h
- AUC0‐24 h (day 1) ([3]; females, 1500 mg/kg daily oral): 2500 μg/mL"h
- AUC0‐24 h (day 8/28) ([3]; females, 1500 mg/kg daily oral): 1590 μg/mL"h
- AUC0‐24 h (day 1) ([3]; males, 50 mg/kg daily oral): 213 μg/mL"h
- AUC0‐24 h (day 8/28) ([3]; males, 50 mg/kg daily oral): 114 μg/mL"h
- AUC0‐24 h (day 1) ([3]; males, 150 mg/kg daily oral): 382 μg/mL"h
- AUC0‐24 h (day 8/28) ([3]; males, 150 mg/kg daily oral): 200 μg/mL"h
- AUC0‐24 h (day 1) ([3]; males, 450 mg/kg daily oral): 595 μg/mL"h
- AUC0‐24 h (day 8/28) ([3]; males, 450 mg/kg daily oral): 327 μg/mL"h
- AUC0‐24 h (day 1) ([3]; males, 1500 mg/kg daily oral): 979 μg/mL"h
- AUC0‐24 h (day 8/28) ([3]; males, 1500 mg/kg daily oral): 365 μg/mL"h
- increase in AUC0‐24h from 50 to 500 mg/kg ([4]; 4-week toxicity study): 5.1 fold
- AUC ([4]; beagle, plasma, oral, 5 mg/kg): 17.5 µg·h/mL
- AUC0‐24 h (day 1) ([4]; females, 5 mg/kg daily oral): 11.6 μg/mL"h
- AUC0‐24 h (day 8/28) ([4]; females, 5 mg/kg daily oral): 10.5 μg/mL"h
- AUC0‐24 h (day 1) ([4]; females, 50 mg/kg daily oral): 94.8 μg/mL"h
- AUC0‐24 h (day 8/28) ([4]; females, 50 mg/kg daily oral): 46.5 μg/mL"h
- AUC0‐24 h (day 1) ([4]; females, 500 mg/kg daily oral): 504 μg/mL"h
- AUC0‐24 h (day 8/28) ([4]; females, 500 mg/kg daily oral): 84.4 μg/mL"h
- AUC0‐24 h (day 1) ([4]; males, 5 mg/kg daily oral): 17.5 μg/mL"h
- AUC0‐24 h (day 8/28) ([4]; males, 5 mg/kg daily oral): 14.7 μg/mL"h
- AUC0‐24 h (day 1) ([4]; males, 50 mg/kg daily oral): 134 μg/mL"h
- AUC0‐24 h (day 8/28) ([4]; males, 50 mg/kg daily oral): 39.1 μg/mL"h
- AUC0‐24 h (day 1) ([4]; males, 500 mg/kg daily oral): 692 μg/mL"h
- AUC0‐24 h (day 8/28) ([4]; males, 500 mg/kg daily oral): 44.9 μg/mL"h
- P450 (total, liver microsomes) (total P450; female rats, macitentan 50 mg/kg daily): 1.05 nmol/mg
- P450 (total, liver microsomes) (total P450; female rats, macitentan 150 mg/kg daily): 1.15 nmol/mg
- P450 (total, liver microsomes) (total P450; female rats, macitentan 450 mg/kg daily): 1.18 nmol/mg
- P450 (total, liver microsomes) (total P450; female rats, macitentan 1500 mg/kg daily): 0.90 nmol/mg
- P450 (total, liver microsomes) (total P450; male rats, macitentan 50 mg/kg daily): 1.35 nmol/mg
- P450 (total, liver microsomes) (total P450; male rats, macitentan 150 mg/kg daily): 1.41 nmol/mg
- P450 (total, liver microsomes) (total P450; male rats, macitentan 450 mg/kg daily): 1.33 nmol/mg
- P450 (total, liver microsomes) (total P450; male rats, macitentan 1500 mg/kg daily): 1.45 nmol/mg
- Upregulation of Cyp3a12 mRNA (Cyp3a12; female dogs, 5 mg/kg daily, relative to vehicle control): 2.84 ± 0.44
- Upregulation of Cyp3a12 mRNA (Cyp3a12; female dogs, 50 mg/kg daily, relative to vehicle control): 4.34 ± 0.61
- Upregulation of Cyp3a12 mRNA (Cyp3a12; female dogs, 500 mg/kg daily, relative to vehicle control, n = 2 only): 12.7 ^a
- increase in Cyp3a12 mRNA expression (Cyp3a12; female dogs): 12.7 fold
- Upregulation of Cyp3a12 mRNA (Cyp3a12; male dogs, 5 mg/kg daily, relative to vehicle control = 1.00): 1.63 ± 0.72
- Upregulation of Cyp3a12 mRNA (Cyp3a12; male dogs, 50 mg/kg daily, relative to vehicle control): 6.45 ± 1.71
- Upregulation of Cyp3a12 mRNA (Cyp3a12; male dogs, 500 mg/kg daily, relative to vehicle control): 18.6 ^b
- increase in Cyp3a12 mRNA expression (Cyp3a12; male dogs): 18.6 fold
- effect on the pharmacokinetics of the sensitive CYP3A4 substrate sildenafil (CYP3A4 [7]): neither changed the pharmacokinetics
- substrate of hepatic OATP transporters [8]: not a substrate of hepatic OATP transporters
- aqueous solubility [9]: low aqueous solubility
